For assay [1], the system named is Mus musculus. As to the kind of experiment: In vivo inhibition of RIP1 in po dosed mouse model of TNF-induced lethal shock assessed as plasma concentration required for reduction in body temperature loss pretreated for 15 mins followed by TNF-stimulation measured after 6 hrs. It counts as functional, organism-based.
Assay [2] concerns Mus musculus. Nature of the assay: Protection against TNF/zVAD-induced lethal shock in mouse assessed as reduction in body temperature loss at 10 mg/kg, po pretreated for 15 mins followed by TNF/zVAD-stimulation measured after 3 hrs relative to control. It counts as functional. Further details: scale not given: the % may be the effect or the level left.
Assay [3] is described as follows: Displacement of (14-(2-{[3-({2-{[4-(cyanomethyl)phenyl]amino}-6-[(5-cyclopropyl-1H-pyrazol-3-yl)-amino]-4-pyrimidinyl}amino)propyl]amino}-2-oxoethyl)-16,16,18,18-tetramethyl-6,7,7a,8a,9,10,16,18-octahydrobenzo[2'',3'']indolizino-[8'',7'':5',6']pyrano[3',2':3,4]pyrido[1,2-a]indol-5-ium-2-sulfonate from rabbit RIP1 (1 to 371 residues) expressed in baculovirus infected insect cells measured for 50 mins by fluorescence polarization assay. Further details: species or system Oryctolagus cuniculus. Summed up:
(§1)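 Competitive FP binding assay in which test compounds displace a fluorescently labeled ATP-competitive ligand from RIP1.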
On the technique in general: In fluorescence polarisation assays a small probe gives low polarisation when free and higher when bound to something large.

The nature of assay [4]: Displacement of (14-(2-{[3-({2-{[4-(cyanomethyl)phenyl]amino}-6-[(5-cyclopropyl-1H-pyrazol-3-yl)-amino]-4-pyrimidinyl}amino)propyl]amino}-2-oxoethyl)-16,16,18,18-tetramethyl-6,7,7a,8a,9,10,16,18-octahydrobenzo[2'',3'']indolizino-[8'',7'':5',6']pyrano[3',2':3,4]pyrido[1,2-a]indol-5-ium-2-sulfonate from monkey RIP1 (1 to 379 residues) expressed in baculovirus infected insect cells measured for 50 mins by fluorescence polarization assay. Further details: species or system Macaca mulatta. Summed up:
as §1

Assay [5] can be described thus: Inhibition of RIP1 in cynomolgus monkey whole blood assessed as reduction in TNFalpha/[…]/zVAD FMK/SMAC mimetic RMT 5265-IL-1beta production after 6 hrs by sandwich ELISA. The following applies: Macaca fascicularis. Summed up: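 Heparinized venous cynomolgus whole blood was stimulated with stocks of TNF (200 ng/mL), QVD-OPh or zVAD.fmk (400 μM) and RMT 5265 (20 μM), with stock values as printed. Compound was a 5-fold dilution series, top 5 μM, in RPMI/1% FBS/1% DMSO. Incubation was 6 h at 37 °C, 5% CO2, then PBS dilution and centrifugation. Supernatant IL-1β was read by sandwich ELISA.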
For orientation: In an ELISA, binding on a coated surface is turned into a signal by an enzyme label.

The nature of assay [6]: Displacement of (14-(2-{[3-({2-{[4-(cyanomethyl)phenyl]amino}-6-[(5-cyclopropyl-1H-pyrazol-3-yl)-amino]-4-pyrimidinyl}amino)propyl]amino}-2-oxoethyl)-16,16,18,18-tetramethyl-6,7,7a,8a,9,10,16,18-octahydrobenzo[2'',3'']indolizino-[8'',7'':5',6']pyrano[3',2':3,4]pyrido[1,2-a]indol-5-ium-2-sulfonate from rat RIP1 (1 to 377 residues) expressed in baculovirus infected insect cells measured for 50 mins by fluorescence polarization assay. Summed up:
as §1

Assay [7] can be described thus: Displacement of (14-(2-{[3-({2-{[4-(cyanomethyl)phenyl]amino}-6-[(5-cyclopropyl-1H-pyrazol-3-yl)-amino]-4-pyrimidinyl}amino)propyl]amino}-2-oxoethyl)-16,16,18,18-tetramethyl-6,7,7a,8a,9,10,16,18-octahydrobenzo[2'',3'']indolizino-[8'',7'':5',6']pyrano[3',2':3,4]pyrido[1,2-a]indol-5-ium-2-sulfonate from mini pig RIP1 (1 to 375 residues) expressed in baculovirus infected insect cells measured for 50 mins by fluorescence polarization assay. Further details: species or system Sus scrofa. Put shortly: as §1

Assay [8] deals with Mus musculus. Nature of the assay: Protection against TNF/zVAD-induced lethal shock in mouse assessed as reduction in body temperature loss at 3 mg/kg, po pretreated for 15 mins followed by TNF/zVAD-stimulation measured after 3 hrs relative to control. Further details: scale not given: the % may be the effect or the level left. Format: functional.
Assay [9] is described as follows: Displacement of (14-(2-{[3-({2-{[4-(cyanomethyl)phenyl]amino}-6-[(5-cyclopropyl-1H-pyrazol-3-yl)-amino]-4-pyrimidinyl}amino)propyl]amino}-2-oxoethyl)-16,16,18,18-tetramethyl-6,7,7a,8a,9,10,16,18-octahydrobenzo[2'',3'']indolizino-[8'',7'':5',6']pyrano[3',2':3,4]pyrido[1,2-a]indol-5-ium-2-sulfonate from dog RIP1 (1 to 373 residues) expressed in baculovirus infected insect cells measured for 50 mins by fluorescence polarization assay. Further details: species or system Canis lupus familiaris. Summed up:
as §1

For assay [10], the system named is Mus musculus. As to the kind of experiment: In vivo inhibition of RIP1 in po dosed mouse model of TNF/zVAD-induced lethal shock assessed as plasma concentration required for reduction in body temperature loss pretreated for 15 mins followed by TNF-stimulation measured after 3 hrs. It counts as functional, organism-based.
Assay [11] deals with T1, Receptor-interacting serine/threonine-protein kinase 1 (Homo sapiens) (UniProt Q13546).
T1 sequence (whole entry): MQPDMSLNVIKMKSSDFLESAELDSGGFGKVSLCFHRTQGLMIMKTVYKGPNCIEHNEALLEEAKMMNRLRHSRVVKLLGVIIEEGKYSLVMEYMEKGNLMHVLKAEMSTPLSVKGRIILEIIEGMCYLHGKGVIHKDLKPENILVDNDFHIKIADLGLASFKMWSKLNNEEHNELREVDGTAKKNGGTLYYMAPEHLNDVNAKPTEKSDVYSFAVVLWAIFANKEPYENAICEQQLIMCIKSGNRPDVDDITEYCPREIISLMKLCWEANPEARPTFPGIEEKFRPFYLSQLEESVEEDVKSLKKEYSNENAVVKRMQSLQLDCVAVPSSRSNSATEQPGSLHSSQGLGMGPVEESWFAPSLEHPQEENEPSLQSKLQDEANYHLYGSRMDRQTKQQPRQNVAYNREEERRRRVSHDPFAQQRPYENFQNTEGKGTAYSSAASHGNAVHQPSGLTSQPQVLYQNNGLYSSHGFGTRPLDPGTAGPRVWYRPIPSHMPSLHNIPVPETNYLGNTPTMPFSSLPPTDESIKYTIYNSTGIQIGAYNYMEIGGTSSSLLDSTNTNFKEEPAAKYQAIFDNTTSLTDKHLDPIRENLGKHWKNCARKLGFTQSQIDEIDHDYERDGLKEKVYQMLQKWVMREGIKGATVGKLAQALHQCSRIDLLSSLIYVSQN

The test system of assay [12] is Mus musculus. Nature of the assay: Protection against TNF-induced lethal shock in mouse assessed as reduction in body temperature loss at 10 mg/kg, po pretreated for 15 mins followed by TNF-stimulation measured after 6 hrs relative to control. It counts as functional. Set-up: scale not given: the % may be the effect or the level left.
For assay [13], the system named is Mus musculus. Nature of the assay: Protection against TNF-induced lethal shock in mouse assessed as reduction in body temperature loss at 3 mg/kg, po pretreated for 15 mins followed by TNF-stimulation measured after 6 hrs relative to control. Further details: scale not given: the % may be the effect or the level left. Format: functional.
Assay [14] relates to Mus musculus. As to the kind of experiment: Protection against TNF/zVAD-induced lethal shock in mouse assessed as reduction in body temperature loss at 50 mg/kg, po pretreated for 15 mins followed by TNF/zVAD-stimulation measured after 3 hrs relative to control. Format: functional. Further details: scale not given: the % may be the effect or the level left.
Assay [15] relates to Mus musculus. Nature of the assay: Protection against TNF-induced lethal shock in mouse assessed as reduction in body temperature loss at 50 mg/kg, po pretreated for 15 mins followed by TNF-stimulation measured after 6 hrs relative to control. It counts as functional. Set-up: scale not given: the % may be the effect or the level left.

For the compound `CN1C(=O)[C@@H](NC(=O)c2n[nH]c(Cc3ccccc3)n2)COc2ccccc21` [GSK2982772], the IC50 (usually the concentration that gives 50% inhibition) with Mus musculus [1] was 1 µM; in assay [3], 0.79 µM; in assay [4], 0.02 µM; in [5], 0.004 µM; in [6], 2 µM; in assay [7] it was over 10 µM. For the same compound, the IC50 in assay [9] was 5 µM; in the assay on Mus musculus [10], 3.2 µM. Also, the Activity with Mus musculus [2] came to 63%; in the assay on Mus musculus [8] it was 13%; in the assay with Mus musculus [12] it was 80%; in the assay on Mus musculus [13], 68%; in the assay on Mus musculus [14] it was 93%; with Mus musculus [15] it was 87%. Moreover, the T1/2 in [11] came to 1.87 h.
